Assay results: ChEMBL document CHEMBL4364268, “Carvacrol prodrugs as novel antimicrobial agents” (Eur J Med Chem, 2019)
≈ marks a conversion by molar mass, not a printed value.

What was measured:
Candida albicans [1] = experiment: Antifungal activity against Candida albicans after 24 hrs by EUCAST method; type: functional
[2] = Stability in human plasma by HPLC analysis; type: ADME, cell-free
Procedure, shortened: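 Compound stock was added to 80% human plasma (diluted with 0.02 M phosphate buffer, pH 7.4) at 37 °C. Samples taken over time were stopped with 0.01 M HCl in methanol and centrifuged 5 min at 5000 g. Supernatant was analysed by HPLC-UV at 274 nm (C18, water/ACN + 0.1% TFA, isocratic, 1 mL/min).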

[3] = n-Octanol/water partition coefficient, log P of compound by HPLC analysis; type: physicochemical
Candida tropicalis = experiment: Antifungal activity against Candida tropicalis KUEN 1025 assessed as zone of inhibition by disc diffusion method; type: functional
Procedure, shortened: (§1)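 Disc diffusion on potato dextrose medium with 0.8% agar against Candida strains. Fluconazole and amphotericin B served as positive controls. Inhibition zone was measured in mm.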

[4] = test system: Staphylococcus epidermidis; experiment: Antibacterial activity against Staphylococcus epidermidis incubated for 18 to 24 hrs by CLSI-based broth microdilution method; type: functional
Klebsiella pneumoniae = experiment: Antibacterial activity against Klebsiella pneumoniae incubated for 18 to 24 hrs by CLSI-based broth microdilution method; type: functional
Candida albicans [5] = experiment: Antifungal activity against Candida albicans ATCC 10231 assessed as zone of inhibition by disc diffusion method; type: functional; procedure, shortened: as §1
Candida dubliniensis = experiment: Antifungal activity against Candida dubliniensis CBS7987 assessed as zone of inhibition by disc diffusion method; type: functional; procedure, shortened: as §1
Acinetobacter baumannii = experiment: Antibacterial activity against Acinetobacter baumannii incubated for 18 to 24 hrs by CLSI-based broth microdilution method; type: functional
Escherichia coli = experiment: Antibacterial activity against Escherichia coli incubated for 18 to 24 hrs by CLSI-based broth microdilution method; type: functional
Candida parapsilosis = experiment: Antifungal activity against Candida parapsilosis ATCC 22019 assessed as zone of inhibition by disc diffusion method; type: functional; procedure, shortened: as §1
Nakaseomyces glabratus = experiment: Antifungal activity against Candida glabrata ATCC 2001 assessed as zone of inhibition by disc diffusion method; type: functional; procedure, shortened: as §1
Enterococcus faecalis = experiment: Antibacterial activity against Enterococcus faecalis incubated for 18 to 24 hrs by CLSI-based broth microdilution method; type: functional
Streptococcus pyogenes = experiment: Antibacterial activity against Streptococcus pyogenes incubated for 18 to 24 hrs by CLSI-based broth microdilution method; type: functional
Pseudomonas aeruginosa = experiment: Antibacterial activity against Pseudomonas aeruginosa incubated for 18 to 24 hrs by CLSI-based broth microdilution method; type: functional
Streptococcus agalactiae = experiment: Antibacterial activity against Streptococcus agalactiae incubated for 18 to 24 hrs by CLSI-based broth microdilution method; type: functional
Streptococcus pneumoniae = experiment: Antibacterial activity against Streptococcus pneumoniae incubated for 18 to 24 hrs by CLSI-based broth microdilution method; type: functional
Staphylococcus aureus = experiment: Antibacterial activity against Staphylococcus aureus incubated for 18 to 24 hrs by CLSI-based broth microdilution method; type: functional
Blood = experiment: Antioxidant activity in human blood assessed as total antioxidant capacity at 10 uM after 48 hrs (reference value: 6.3 +/- 0.5); type: functional
[6] = Aqueous solubility of compound at 50 mg after 1 hr by HPLC analysis; type: physicochemical; details: water

Question: With `OC(Cn1cncn1)(Cn1cncn1)c1ccc(F)cc1F` [FLUCONAZOLE] as the compound, how does the MIC (Candida albicans [1]) read?
Answer: 250 µg/mL (≈ 816 µM)

Question: With `CC(C)=CCC/C(C)=C/COc1cc(C(C)C)ccc1C` as the compound, how does the K [2] read?
Answer: 0.1716 h⁻¹

Question: Which results are given for `Cc1ccc(C(C)C)cc1OC(=O)CCC(=O)N[C@@H](Cc1c[nH]cn1)C(=O)O`?
Answer: logP [3]: < 2.4; MIC (Candida albicans [1]): > 6400 µg/mL

Question: With `Cc1ccc(C(C)C)cc1OC(=O)CCCC(=O)N[C@@H](CCCCN)C(=O)O` as the compound, how does the MIC (Candida albicans [1]) read?
Answer: > 6400 µg/mL

Question: For `Cc1ccc(C(C)C)cc1OC(=O)CCC(=O)N[C@@H](CCCCN)C(=O)O`, which MIC (Candida albicans [1]) is on record?
Answer: > 6400 µg/mL

Question: Which results are given for `Cc1ccc(C(C)C)cc1O` [CARVACROL]?
Answer: inhibition zone (IZ) (Candida tropicalis): 10 mm; MIC [4]: 256 µg/mL (≈ 1700 µM); MIC50 [4]: 256 µg/mL (≈ 1700 µM); MIC90 [4]: 256 µg/mL (≈ 1700 µM); MIC (Klebsiella pneumoniae): 512 µg/mL (≈ 3410 µM); MIC50 (Klebsiella pneumoniae): 512 µg/mL (≈ 3410 µM); MIC90 (Klebsiella pneumoniae): 512 µg/mL (≈ 3410 µM); inhibition zone (IZ) (Candida albicans [5]): 9 mm; inhibition zone (IZ) (Candida dubliniensis): 7 mm; MIC (Acinetobacter baumannii): 64 to 256 µg/mL (≈ 426 to 1700 µM); MIC50 (Acinetobacter baumannii): 128 µg/mL (≈ 852 µM); MIC90 (Acinetobacter baumannii): 256 µg/mL (≈ 1700 µM); MIC (Escherichia coli): 256 µg/mL (≈ 1700 µM); MIC50 (Escherichia coli): 256 µg/mL (≈ 1700 µM); MIC90 (Escherichia coli): 256 µg/mL (≈ 1700 µM); logP [3]: 3.5; inhibition zone (IZ) (Candida parapsilosis): 7 mm; inhibition zone (IZ) (Nakaseomyces glabratus): 8 mm; MIC (Enterococcus faecalis): 128 to 512 µg/mL (≈ 852 to 3410 µM); MIC50 (Enterococcus faecalis): 256 µg/mL (≈ 1700 µM); MIC90 (Enterococcus faecalis): 256 µg/mL (≈ 1700 µM); MIC (Streptococcus pyogenes): 64 to 256 µg/mL (≈ 426 to 1700 µM); MIC50 (Streptococcus pyogenes): 128 µg/mL (≈ 852 µM); MIC90 (Streptococcus pyogenes): 256 µg/mL (≈ 1700 µM); MIC (Pseudomonas aeruginosa): ≥ 512 µg/mL; MIC50 (Pseudomonas aeruginosa): > 512 µg/mL; MIC90 (Pseudomonas aeruginosa): > 512 µg/mL; MIC (Streptococcus agalactiae): 256 to 512 µg/mL (≈ 1700 to 3410 µM); MIC50 (Streptococcus agalactiae): 256 µg/mL (≈ 1700 µM); MIC90 (Streptococcus agalactiae): 512 µg/mL (≈ 3410 µM); MIC (Streptococcus pneumoniae): 64 to 256 µg/mL (≈ 426 to 1700 µM); MIC50 (Streptococcus pneumoniae): 128 µg/mL (≈ 852 µM); MIC90 (Streptococcus pneumoniae): 256 µg/mL (≈ 1700 µM); MIC (Staphylococcus aureus): 256 µg/mL (≈ 1700 µM); MIC50 (Staphylococcus aureus): 256 µg/mL (≈ 1700 µM); MIC90 (Staphylococcus aureus): 256 µg/mL (≈ 1700 µM); MIC (Candida albicans [1]): 1250 µg/mL (≈ 8320 µM)

Question: With `CC(C)=CCOc1cc(C(C)C)ccc1C` as the compound, how does the K [2] read?
Answer: 0.0294 h⁻¹

Question: For `Cc1ccc(C(C)C)cc1OC(=O)CCCC(=O)NCCN(C)C.Cl`, which MIC (Candida albicans [1]) is on record?
Answer: > 6400 µg/mL

Question: Which MIC (Candida albicans [1]) does the source give for `Cc1ccc(C(C)C)cc1OC(=O)CCC(=O)NCCN(C)C.Cl` here?
Answer: > 6400 µg/mL

Question: Which MIC (Candida albicans [1]) does the source give for `CC(C)=CC(=O)Oc1cc(C(C)C)ccc1C` here?
Answer: > 6400 µg/mL

Question: For `Cc1ccc(C(C)C)cc1OC(=O)CCCC(=O)N[C@@H](CCCNC(=N)N)C(=O)O`, which MIC (Candida albicans [1]) is on record?
Answer: > 6400 µg/mL

Question: Which Activity (Blood) does the source give for `O=C1O[C@H]([C@@H](O)CO)C(O)=C1O` [ASCORBIC ACID] here?
Answer: 19.4

Question: With `Cc1ccc(C(C)C)cc1OC(=O)CCCC(=O)O` as the compound, how does the MIC (Candida albicans [1]) read?
Answer: > 6400 µg/mL

Question: Which MIC (Candida albicans [1]) does the source give for `CC(C)=CCC[C@@H](C)CC(=O)Oc1cc(C(C)C)ccc1C` here?
Answer: > 6400 µg/mL

Question: Which MIC (Candida albicans [1]) does the source give for `Cc1ccc(C(C)C)cc1OC(=O)CCCC(=O)NCCN.Cl` here?
Answer: > 6400 µg/mL

Question: For `CC(C)=CCC/C(C)=C/C(=O)Oc1cc(C(C)C)ccc1C`, which MIC (Candida albicans [1]) is on record?
Answer: > 6400 µg/mL

Question: For `Cc1ccc(C(C)C)cc1OC(=O)CCCC(=O)N[C@@H](Cc1c[nH]cn1)C(=O)O`, which logP [3] is on record?
Answer: < 2.4

Question: What about the solubility at 1 h [6] of the same compound?
Answer: 3330 µg/mL (≈ 8300 µM)

Question: What about the MIC (Candida albicans [1]) of the same compound?
Answer: > 6400 µg/mL

Question: With `Cc1ccc(C(C)C)cc1OC(=O)CCC(=O)NCC(=O)O` as the compound, how does the MIC (Candida albicans [1]) read?
Answer: 6400 µg/mL (≈ 20800 µM)

Question: For `C[C@@H]1[C@H](O)[C@@H](C)/C=C/C=C/C=C/C=C/C=C/C=C/C=C/[C@H](O[C@@H]2O[C@H](C)[C@@H](O)[C@H](N)[C@@H]2O)C[C@@H]2O[C@](O)(C[C@@H](O)C[C@@H](O)[C@H](O)CC[C@@H](O)C[C@@H](O)CC(=O)O[C@H]1C)C[C@H](O)[C@H]2C(=O)O` [AMPHOTERICIN B], which “inhibition zone (IZ)” value (Candida tropicalis) is on record?
Answer: 10 mm

Question: And the “inhibition zone (IZ)” value (Candida albicans [5])?
Answer: 10 mm

Question: And the “inhibition zone (IZ)” value (Candida dubliniensis)?
Answer: 10 mm

Question: What about the “inhibition zone (IZ)” value (Candida parapsilosis) of the same compound?
Answer: 9 mm

Question: And the “inhibition zone (IZ)” value (Nakaseomyces glabratus)?
Answer: 12 mm

Question: Which MIC (Candida albicans [1]) does the source give for `CC(C)=CCC/C(C)=C/CC/C(C)=C/COc1cc(C(C)C)ccc1C` here?
Answer: > 6400 µg/mL

Question: With `Cc1ccc(C(C)C)cc1OC(=O)CCC(=O)N[C@@H](CCCNC(=N)N)C(=O)O` as the compound, how does the MIC (Candida albicans [1]) read?
Answer: > 6400 µg/mL

Question: Which MIC (Candida albicans [1]) does the source give for `Cc1ccc(C(C)C)cc1OC(=O)CCCC(=O)NCC(=O)O` here?
Answer: > 6400 µg/mL

Question: For `Cc1ccc(C(C)C)cc1OC(=O)CCC(=O)NCCN.Cl`, which MIC (Candida albicans [1]) is on record?
Answer: 3200 µg/mL
